# Source: ChEMBL document CHEMBL2384924, “Antagonists for the orphan G-protein-coupled receptor GPR55 based on a coumarin scaffold” (J Med Chem, 2013)
# Activity calls are given as the source filed them.
# Target: T1, Cannabinoid receptor 2 (Homo sapiens, UniProt P34972)
# Assay: Antagonist activity at human CB2 receptor expressed in CHOK1 cells assessed as inhibition of forskolin-stimulated cAMP level at 10 uM
# Format: functional, cell-based
# Details: CHO-K1
# T1 sequence (P34972 whole entry): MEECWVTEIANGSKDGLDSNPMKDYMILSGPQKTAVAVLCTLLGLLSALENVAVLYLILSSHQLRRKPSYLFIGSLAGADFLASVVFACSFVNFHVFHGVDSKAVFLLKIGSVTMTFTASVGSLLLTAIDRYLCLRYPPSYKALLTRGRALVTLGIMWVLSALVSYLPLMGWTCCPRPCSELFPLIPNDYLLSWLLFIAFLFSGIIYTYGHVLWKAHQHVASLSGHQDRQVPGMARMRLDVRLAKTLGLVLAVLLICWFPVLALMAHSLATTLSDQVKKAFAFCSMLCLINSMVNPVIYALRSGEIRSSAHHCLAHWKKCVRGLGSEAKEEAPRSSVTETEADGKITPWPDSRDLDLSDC
row,Structure (SMILES),inhibition
1,CCCCCc1cc(O)c2cc(Cc3cccc(O)c3)c(=O)oc2c1,Active
2,CCCCCc1cc(OC)c2cc(Cc3ccc(Br)cc3)c(=O)oc2c1,Active

# Target: T2, G-protein coupled receptor 55 (Homo sapiens, UniProt Q9Y2T6)
# Assay: Antagonist activity at human GPR55 transfected in CHO cells assessed as inhibition of LPI-induced beta-arrestin recruitment at 10 uM incubated 60 mins prior to LPI addition by beta-arrestin translocation assay
# Format: cell-based
# Parameters: scale not given: the % may be the effect or the level left
# Details: not given
# In short: (§1)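 CHO cells stably expressing human GPR55 were seeded at 20,000 cells/well for 24 h at 37°C. Compound in PBS/10% DMSO/0.1% BSA was added 60 min before 1 µM LPI. Galacton-Star/Emerald-II/lysis buffer (pH 8) was applied for 60 min at RT, with luminescence read-out. Screening was at 10 µM (% inhibition). IC50 was measured where inhibition exceeded 60%. Three independent experiments in duplicate.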
# T2 sequence (Q9Y2T6 whole entry): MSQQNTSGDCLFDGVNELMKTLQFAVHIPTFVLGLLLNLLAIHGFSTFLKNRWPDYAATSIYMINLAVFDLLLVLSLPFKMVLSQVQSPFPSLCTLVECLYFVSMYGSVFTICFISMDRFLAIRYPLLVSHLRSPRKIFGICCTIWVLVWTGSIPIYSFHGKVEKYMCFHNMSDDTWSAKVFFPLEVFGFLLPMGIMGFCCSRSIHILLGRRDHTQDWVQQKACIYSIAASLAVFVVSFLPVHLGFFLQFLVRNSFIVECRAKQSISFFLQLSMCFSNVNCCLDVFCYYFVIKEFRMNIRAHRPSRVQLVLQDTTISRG
row,Structure (SMILES),Activity [%]
1,CCCCCCC(C)(C)c1cc(OC)c2cc(Cc3ccccc3)c(=O)oc2c1,51
2,CCCCCc1cc(O)c2cc(Cc3ccccc3C)c(=O)oc2c1,19
3,CCCCCCCC(C)(C)c1cc(OC)c2cc(Cc3ccccc3OC)c(=O)oc2c1,31
4,CCCCCCC(C)(C)c1cc(OC)c2cc(Cc3ccccc3OC)c(=O)oc2c1,25
5,CCCCCc1cc(O)c2cc(Cc3ccccc3Cl)c(=O)oc2c1,0

# Target: T1, Cannabinoid receptor 2
# Assay: Displacement of [3H]-CP55,940 from human CB2 receptor transfected in CHOK1 cells at 10 uM
# Format: cell-based
# Details: CHO-K1
# In short: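 Competition binding used membranes from CHO cells stably expressing human CB2 (1 µg protein per vial) and [3H]CP55,940 at 0.1 nM final. Compound stocks were in DMSO (2.5% final). Compound was tested at 10 µM as % inhibition of radioligand binding. Three independent experiments in duplicate.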
row,Structure (SMILES),Activity [%]
1,CCCCCCCC(C)(C)c1cc(OC)c2cc(Cc3ccccc3OC)c(=O)oc2c1,47

# Target: T3, N-arachidonyl glycine receptor (Homo sapiens) (UniProt Q14330)
# T3 sequence (whole entry): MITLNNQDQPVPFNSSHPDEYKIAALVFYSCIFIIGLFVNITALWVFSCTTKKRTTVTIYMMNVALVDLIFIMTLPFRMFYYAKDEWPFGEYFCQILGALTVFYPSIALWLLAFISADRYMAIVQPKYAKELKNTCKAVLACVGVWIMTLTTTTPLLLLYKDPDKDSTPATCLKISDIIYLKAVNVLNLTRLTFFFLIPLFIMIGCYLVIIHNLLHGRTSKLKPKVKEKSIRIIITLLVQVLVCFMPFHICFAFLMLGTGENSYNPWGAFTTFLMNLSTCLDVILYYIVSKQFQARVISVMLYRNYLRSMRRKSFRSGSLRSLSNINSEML
# Assay: Antagonist activity at human GPR18 transfected in CHO cells assessed as delta9-THC-induced beta-arrestin recruitment at 10 uM incubated 60 mins prior to delta9-THC addition by beta-arrestin translocation assay
# Format: cell-based
# Parameters: scale not given: the % may be the effect or the level left
# Details: not given
# In short: (§2)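 CHO cells stably expressing human GPR18 were seeded at 20,000 cells/well for 24 h at 37°C. Compound in PBS/10% DMSO/0.1% BSA was added 60 min before the GPR18 agonist 3 at 10 µM. The supplier's detection reagent was used, and luminescence was read after 60 min at RT. Screening was at 10 µM (% inhibition); IC50 from concentration-inhibition curves. Three independent experiments in duplicate.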
row,Structure (SMILES),Activity [%]
1,CCCCCCC(C)(C)c1cc(OC)c2cc(Cc3ccccc3)c(=O)oc2c1,31
2,CCCCCc1cc(O)c2cc(Cc3ccccc3C)c(=O)oc2c1,10
3,CCCCCCCC(C)(C)c1cc(OC)c2cc(Cc3ccccc3OC)c(=O)oc2c1,33
4,CCCCCCC(C)(C)c1cc(OC)c2cc(Cc3ccccc3OC)c(=O)oc2c1,26
5,CCCCCc1cc(O)c2cc(Cc3cccc(O)c3)c(=O)oc2c1,27
6,CCCCCc1cc(O)c2cc(Cc3ccccc3Cl)c(=O)oc2c1,0
7,CCCCCc1cc(OC)c2cc(Cc3ccc(Br)cc3)c(=O)oc2c1,30

# Target: T4, Cannabinoid receptor 1 (Homo sapiens, UniProt P21554)
# Assay: Antagonist activity at human CB1 receptor expressed in CHOK1 cells assessed as inhibition of forskolin-stimulated cAMP level at 10 uM
# Format: functional, cell-based
# Details: CHO-K1
# T4 sequence (P21554 whole entry): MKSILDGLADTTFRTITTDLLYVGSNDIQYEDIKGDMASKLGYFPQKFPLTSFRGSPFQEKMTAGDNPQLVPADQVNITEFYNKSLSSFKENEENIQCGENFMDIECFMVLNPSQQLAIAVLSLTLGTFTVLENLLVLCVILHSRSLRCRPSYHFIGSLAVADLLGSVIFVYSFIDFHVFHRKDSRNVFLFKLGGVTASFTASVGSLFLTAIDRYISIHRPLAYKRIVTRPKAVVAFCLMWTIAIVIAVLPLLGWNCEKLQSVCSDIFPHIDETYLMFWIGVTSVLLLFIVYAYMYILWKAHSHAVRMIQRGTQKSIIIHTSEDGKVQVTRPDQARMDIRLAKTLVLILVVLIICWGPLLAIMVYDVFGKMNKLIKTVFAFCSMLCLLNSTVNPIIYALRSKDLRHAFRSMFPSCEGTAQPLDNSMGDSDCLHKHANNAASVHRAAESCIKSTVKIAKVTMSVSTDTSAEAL
row,Structure (SMILES),inhibition
1,CCCCCc1cc(O)c2cc(Cc3cccc(O)c3)c(=O)oc2c1,Active
2,CCCCCc1cc(OC)c2cc(Cc3ccc(Br)cc3)c(=O)oc2c1,Active

# Target: T4, Cannabinoid receptor 1
# Assay: Displacement of [3H]-CP55,940 from human CB1 receptor transfected in CHOK1 cells at 10 uM
# Format: cell-based
# Details: CHO-K1
# In short: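 Human CB1 from membrane preparations of stably transfected CHO cells, 25 µg protein per vial. Competition with [3H]CP55,940 at 0.1 nM final, with test compound at 10 µM, read as % inhibition of radioligand binding. Final DMSO 2.5%. Three independent experiments in duplicate.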
row,Structure (SMILES),Activity [%]
1,CCCCCCCC(C)(C)c1cc(OC)c2cc(Cc3ccccc3OC)c(=O)oc2c1,51

# Target: T2, G-protein coupled receptor 55
# Assay: Agonist activity at human GPR55 transfected in CHO cells at 10 uM after 90 mins by beta-arrestin translocation assay
# Format: cell-based
# Details: not given
# In short: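 CHO cells stably expressing human GPR55 (β-galactosidase fragment complementation) were seeded at 20,000 cells/well in Opti-MEM with 2% FCS for 24 h at 37°C. Compound was diluted in PBS with 10% DMSO and 0.1% BSA, screened at 10 µM and incubated 90 min at 37°C. Galacton-Star/Emerald-II/lysis buffer (1:5:19) was added for 60 min at RT, then luminescence was read. Response is relative to 1 µM LPI (100%).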
row,Structure (SMILES),Activity
1,CCCCCCC(C)(C)c1cc(OC)c2cc(Cc3ccccc3)c(=O)oc2c1,inactive
2,CCCCCc1cc(O)c2cc(Cc3ccccc3C)c(=O)oc2c1,inactive
3,CCCCCCCC(C)(C)c1cc(OC)c2cc(Cc3ccccc3OC)c(=O)oc2c1,inactive
4,CCCCCCC(C)(C)c1cc(OC)c2cc(Cc3ccccc3OC)c(=O)oc2c1,inactive
5,CCCCCc1cc(O)c2cc(Cc3cccc(O)c3)c(=O)oc2c1,inactive
6,CCCCCc1cc(O)c2cc(Cc3ccccc3Cl)c(=O)oc2c1,inactive
7,CCCCCc1cc(OC)c2cc(Cc3ccc(Br)cc3)c(=O)oc2c1,inactive

# Target: T1, Cannabinoid receptor 2
# Assay: Displacement of [3H]-CP55,940 from human CB2 receptor transfected in CHOK1 cells
# Format: cell-based, CHO-K1
# Details: not given
# In short: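 CHO cells stably expressing human CB2 supplied the membranes, 1 µg protein per vial. Compounds were screened at 10 µM, and full competition curves were run where inhibition was about 50% or more. Three independent experiments in duplicate.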
row,Structure (SMILES),Ki [µM]
1,CCCCCc1cc(OC)c2cc(Cc3ccc(Br)cc3)c(=O)oc2c1,0.578

# Target: T4, Cannabinoid receptor 1
# Assay: Displacement of [3H]-CP55,940 from human CB1 receptor transfected in CHOK1 cells
# Format: cell-based, CHO-K1
# Details: not given
row,Structure (SMILES),Ki [µM]
1,CCCCCc1cc(OC)c2cc(Cc3ccc(Br)cc3)c(=O)oc2c1,10.2

# Target: T2, G-protein coupled receptor 55
# Assay: Antagonist activity at human GPR55 transfected in CHO cells assessed as inhibition of LPI-induced beta-arrestin recruitment incubated 60 mins prior to LPI addition by beta-arrestin translocation assay
# Format: cell-based
# Details: not given
# In short: as §1
row,Structure (SMILES),IC50 [µM]
1,CCCCCCC(C)(C)c1cc(OC)c2cc(Cc3ccccc3)c(=O)oc2c1,10
2,CCCCCc1cc(O)c2cc(Cc3ccccc3C)c(=O)oc2c1,> 10
3,CCCCCCCC(C)(C)c1cc(OC)c2cc(Cc3ccccc3OC)c(=O)oc2c1,> 10
4,CCCCCCC(C)(C)c1cc(OC)c2cc(Cc3ccccc3OC)c(=O)oc2c1,> 10
5,CCCCCc1cc(O)c2cc(Cc3cccc(O)c3)c(=O)oc2c1,10.6
6,CCCCCc1cc(O)c2cc(Cc3ccccc3Cl)c(=O)oc2c1,> 10
7,CCCCCc1cc(OC)c2cc(Cc3ccc(Br)cc3)c(=O)oc2c1,3.76

# Target: T5, N-arachidonyl glycine receptor (Homo sapiens, UniProt Q14330)
# T5 sequence (Q14330 whole entry): T3 sequence (whole entry)
# Assay: Antagonist activity at human GPR18 transfected in CHO cells assessed as delta9-THC-induced beta-arrestin recruitment incubated 60 mins prior to delta9-THC addition by beta-arrestin translocation assay
# Format: cell-based
# Details: not given
# In short: as §2
row,Structure (SMILES),IC50 [µM]
1,CCCCCCC(C)(C)c1cc(OC)c2cc(Cc3ccccc3)c(=O)oc2c1,> 10
2,CCCCCc1cc(O)c2cc(Cc3ccccc3C)c(=O)oc2c1,> 10
3,CCCCCCCC(C)(C)c1cc(OC)c2cc(Cc3ccccc3OC)c(=O)oc2c1,> 10
4,CCCCCCC(C)(C)c1cc(OC)c2cc(Cc3ccccc3OC)c(=O)oc2c1,> 10
5,CCCCCc1cc(O)c2cc(Cc3cccc(O)c3)c(=O)oc2c1,> 10
6,CCCCCc1cc(O)c2cc(Cc3ccccc3Cl)c(=O)oc2c1,> 10
7,CCCCCc1cc(OC)c2cc(Cc3ccc(Br)cc3)c(=O)oc2c1,> 10
